# From PubChem
# GalR3 antagonist: antagonists of human GalR3; HEK293 GalR3-CNG cAMP membrane potential fluorescence; galR3 body fused to GalR1 C-terminus; inhibition, % at 3 µM; 0.44% of 360,000 active; AID 651719;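 active means inhibition above the screen-wide average plus 3 SD, cut at about 13% in these data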;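 further: forskolin and galanin both at EC90 stimulate the cells; cAMP rise reported by CNG channel membrane potential dye signal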
# NR2E3 ag-1: human photoreceptor-specific nuclear receptor agonism | AID 602229 | 0.35% of 360,000 active | CHO-S Gal4-NCOR/VP16-NR2E3 two-hybrid, luciferase | inhibition of corepressor binding, % at 3.98 µM | Q9Y5X4;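 active means inhibition above the mean of all tested compounds plus 3 SD, cut at about 70% in these data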;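 further: higher means lower luciferase signal from less NR2E3 corepressor binding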
# Target sequence (Q9Y5X4 whole entry, looked up, the tested form may be a part): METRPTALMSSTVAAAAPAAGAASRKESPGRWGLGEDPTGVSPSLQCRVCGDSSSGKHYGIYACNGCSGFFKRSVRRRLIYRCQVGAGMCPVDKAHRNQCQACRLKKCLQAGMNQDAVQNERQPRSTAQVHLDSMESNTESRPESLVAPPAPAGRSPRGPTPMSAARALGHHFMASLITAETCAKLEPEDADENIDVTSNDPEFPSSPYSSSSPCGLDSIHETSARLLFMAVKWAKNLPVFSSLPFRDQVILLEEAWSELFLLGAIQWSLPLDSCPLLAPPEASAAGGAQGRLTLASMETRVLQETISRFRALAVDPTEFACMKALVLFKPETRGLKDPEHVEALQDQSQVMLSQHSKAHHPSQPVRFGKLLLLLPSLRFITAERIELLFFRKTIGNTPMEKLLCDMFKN
# Gli-Sufu antag: antagonists of Gli-Sufu signaling | 0.74% of 340,000 active | inhibition, % at 5 µM | Sufu-KO-LIGHT fibroblasts, Gli luciferase reporter luminescence;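 active means inhibition above about 55%, limit read from the data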
# NR2E3 ag-2: activates human photoreceptor nuclear receptor NR2E3; AID 2300; 0.12% of 320,000 active; GST-NR2E3/biotin-RetCOR TR-FRET, 1536-well; Q9Y5X4; inhibition of corepressor binding, % at 4.78 µM;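 active means percent inhibition above the cutoff of mean plus 3 SD of all tested compounds, set per screening campaign, cut at about 20% in these data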
#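 Material: NR2E3–RetCOR corepressor complex / Amount: 1.35 nM GST-NR2E3 / Medium: Tris pH 7.5 / Compound: single nominal compound dose of 4.8 µM / Incubation: 5 h at 4 °C / Technique: TR-FRET, Eu(K)-anti-GST donor, streptavidin-D2 acceptor, ex 340, em 617/671 nm / Read-out basis: percent loss of FRET ratio relative to control wells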
# 697 NFkB inh: lowers PMA/ionomycin-induced NF-kB signal in 697 B cells; AID 435022; 0.33% of 330,000 active; inhibition, % at 4 µM; 697 B-cell NF-kB luciferase reporter, 16 h; in the data active means inhibition above about 35%
# Jurkat NFkB inh: lowers PMA/ionomycin-induced NF-kB signal in Jurkat cells | PMA/ionomycin-induced NF-kB luciferase reporter, luminescence | AID 435003 | inhibition, % at 4 µM | 0.53% of 330,000 active; in the data active means inhibition above about 50%
# NR2E3 ag confirm: NR2E3 (human) agonism, confirmation; shares compounds with NR2E3 ag-2; cell-free NR2E3 corepressor release, TR-FRET, 5 h; activation (reported as inhibition), % at 3.98 µM; 39% of 360 active; in the data active means activation above about 20%
# PPARg-NCOR2 ctr: PPARg-NCOR2 interaction agonism, NR2E3 counter-screen; shares compounds with NR2E3 ag-2; TR-FRET PPARg-NCOR2 coregulator interaction, biochemical; inhibition, % at 3.98 µM; 45% of 360 active; AID 504787; in the data active means inhibition above about 20%
# Hits are given with their value; . = inactive; / = not tested or not shown. The list is not random: actives were taken first. Their share in the collection is about 1.8%.
SMILES,GalR3 antagonist,NR2E3 ag-1,Gli-Sufu antag,NR2E3 ag-2,697 NFkB inh,Jurkat NFkB inh,NR2E3 ag confirm,PPARg-NCOR2 ctr
Nc1[nH]c(C(=O)c2ccccc2)c(-c2ccc(Br)cc2)c1C(=O)c1ccccc1,.,/,/,/,/,/,/,/
Cc1ccc(S(=O)(=O)N2CCCc3nc(-c4ccccc4)ccc32)cc1,.,/,/,/,/,/,/,/
COc1ccc(-c2c(C(=O)c3ccccc3)[nH]c(N)c2C(=O)NCCc2c[nH]c3ccccc23)cc1,.,/,/,/,/,/,/,/
CSc1nc(-c2ccccc2)c(C#N)c(=O)[nH]1,.,.,.,22,.,.,22,25
CC(=O)N1CCN(c2ccc(N3CCN(C(C)=O)[C@H](C)C3)c(C)c2)[C@H](C)C1,.,/,/,/,/,/,/,/
COC(=O)CCCCC1SCC2NC(=O)NC21O (configuration not stated),.,.,.,76,.,.,80,80
Cc1ccc(CNC(=O)[C@@H](Cc2ccccc2)NC(=O)[C@H]2O[C@@H](n3ccc(N)nc3=O)[C@H](O)[C@@H]2O)o1,.,/,/,/,/,/,/,/
C=CCn1c(SCC(=O)NC(=O)NCc2ccco2)nc2sc(C)c(C)c2c1=O,.,.,.,22,.,.,.,.
O=C(C1=C(O)C(=O)N(CCN2CCOCC2)C1c1ccc(Cl)cc1)c1cc2ccccc2o1 (configuration not stated),.,.,.,20,.,.,26,23
C#CCn1c(=NC(=O)CSC(C)=O)sc2cc(F)ccc21,/,.,.,27,.,.,.,20
C[C@H]1CCCCO[C@@H](CN(C)CC2CC2)[C@@H](C)CN([C@@H](C)CO)C(=O)c2cc(NS(=O)(=O)c3ccccc3)ccc2O1,.,/,/,/,/,/,/,/
Clc1ccc(-n2nnnc2-c2ccccc2)cc1,.,.,.,.,.,.,/,/
CCCOc1ccc(C2C(C(=O)c3ccc(C)o3)=C(O)C(=O)N2Cc2ccco2)cc1OCC (configuration not stated),.,.,.,24,.,.,.,.
Cc1ccccc1NC(=O)c1sc2nc(N3CCOCC3)c3c(c2c1N)CCCC3,.,.,.,23,.,.,.,.
CCN(CC)CCCN1C(=O)C(O)=C(C(=O)c2cc3ccccc3o2)C1c1ccccn1 (configuration not stated),.,.,.,22,.,.,24,24
COc1ccccc1C1C(C(=O)c2cc3ccccc3o2)=C(O)C(=O)N1c1cc(C)on1 (configuration not stated),.,.,.,22,.,.,20,.
N=c1c2c(-c3ccccc3)c(-c3ccccc3)n(Cc3ccco3)c2ncn1Cc1ccco1,.,.,.,.,.,.,/,/
COCCN1C(=O)C(O)=C(C(=O)c2ccco2)C1c1cccc(Oc2ccccc2)c1 (configuration not stated),.,.,.,23,.,.,.,28
COC(=O)[C@]12C[C@H](CC(=O)N3CCN(C(=O)c4ccco4)CC3)C(=O)N(Cc3ccccc3)C1=C[C@H](C(C)(C)C)O[C@@H]2C,.,/,/,/,/,/,/,/
Cc1ccc(C(=O)C2=C(O)C(=O)N(c3ncccn3)C2c2ccc(Cl)cc2)o1 (configuration not stated),.,.,.,26,.,.,.,.
CC1CCN(c2ccc([N+](=O)[O-])cc2C(=O)O)CC1,.,.,.,.,.,.,/,/
N=c1c(C(=O)NCc2ccccc2)cc2c(=O)n3ccccc3nc2n1CCCN1CCOCC1,.,.,.,.,.,.,/,/
O=C(O)c1cc(-c2ccc3c(c2)OCO3)nc2ccc(Br)cc12,.,.,.,38,.,.,44,55
COc1ccc(CCN2C(=O)C(O)=C(C(=O)c3ccco3)C2c2cccs2)cc1OC (configuration not stated),.,.,.,24,.,.,.,.
COc1ccc(OC)c(C2C(C(=O)c3cc4ccccc4o3)=C(O)C(=O)N2c2cc(C)on2)c1 (configuration not stated),.,.,.,24,.,.,.,.
SMILES,GalR3 antagonist,NR2E3 ag-1,Gli-Sufu antag,NR2E3 ag-2,697 NFkB inh,Jurkat NFkB inh,NR2E3 ag confirm,PPARg-NCOR2 ctr
Cc1oc(-c2ccoc2)nc1CN(CC1CCC(=O)N1)C(C)C (configuration not stated),.,.,.,.,.,.,/,/
C=CCn1c(SCC(=O)Nc2cccc(S(N)(=O)=O)c2)nnc1C1CCCCC1,.,.,.,42,.,.,.,.
COC(=O)CCCC[C@H]1SC[C@H]2NC(=O)N[C@]21O,/,/,/,63,.,.,61,47
O=C(O)c1cc(-c2cccnc2)nc2ccc(Br)cc12,.,.,.,56,.,.,58,57
COc1ccccc1-c1cccc2[nH]c3c(c12)CCN1C(=O)[C@H]2[C@H](C)ON(C)[C@H]2C[C@@H]31,.,/,/,/,/,/,/,/
CCOC(=O)Cn1c(=S)[nH]c2c(oc3ccc(Cl)cc32)c1=O,.,.,.,25,.,.,46,41
O=c1cc(OCc2ccccc2)cc[nH]1,.,.,.,50,.,.,40,.
COc1ccc(C#Cc2c(-c3ccccc3OC)oc3ccccc23)cc1,.,/,/,/,/,/,/,/
Cc1ccc(NC(=S)Nc2nc(CC(=O)Nc3ccccc3)cs2)cc1,.,.,.,20,.,.,.,.
CSc1nc(-c2ccc(Cl)cc2)c(C#N)c(=O)[nH]1,.,.,.,.,.,.,/,/
O=C(COC(=O)Cc1ccc(Br)cc1)NCC1CCCO1 (configuration not stated),.,.,.,/,.,.,/,/
CCOC(=O)c1sc(NC(=O)c2ccco2)nc1-c1ccccc1,.,.,.,20,.,.,.,25
CC1NC(=O)NC1CCCCCC(=O)Nc1ccc(F)cc1 (configuration not stated),.,.,/,86,.,.,89,90
O=C(N[C@H](C(=O)N1CCC[C@H]1C(=O)NCCc1ccccc1Cl)C1CCCCC1)c1ccccc1,.,/,/,/,/,/,/,/
O=[N+]([O-])c1cccc(-c2nc(-c3ccccc3)no2)c1,.,.,.,.,.,.,/,/
CN(C)CCN1C(=O)C(O)=C(C(=O)c2cc3ccccc3o2)C1c1ccccn1 (configuration not stated),/,/,/,27,.,.,.,.
O=C(C(=O)N1CCN(C(=O)C2CCC2)CC1)c1cccc(C(F)(F)F)c1,.,/,/,/,/,/,/,/
O=C(C1=C(O)C(=O)N(Cc2ccco2)C1c1ccccc1)c1cccs1 (configuration not stated),.,.,.,20,.,.,.,.
O=C(NCC1CCN(C(=O)C(=O)c2cc3ccccc3o2)CC1)c1cc(C(F)(F)F)cc(C(F)(F)F)c1,.,/,/,/,/,/,/,/
